Data set [1] can be described thus: Inhibitory activity against 5-lipoxygenase, by using soybean lipoxygenase spectrophotometric assay. Also on record: concentration or dose not given beside the values. Conditions: concentration not given here. In outline:
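Soybean lipoxygenase (10 000 units/mL stock in 0.2 M borate pH 9.0; final 500 units per 3.0 mL) preincubated 30 min at room temperature with chelator at 110 µM iron-binding equivalents or diluent; reaction started with linoleic acid in borate buffer. Linoleic hydroperoxide formation followed at 234 nm (ε 23600 M-1 cm-1); rate versus control gives % inhibition.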

Data set [2] concerns Rattus norvegicus. The data set can be described thus: The compound was tested in vivo for Iron Mobilization efficacy in Fe-Ferritin Loaded Rat model. The format is functional. The procedure, abridged:
(§1)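 One hour later chelator given orally at 450 µmol/kg (controls: equal volume water); individual metabolic cages, food returned 1 h post-dose. Killed 24 h after labelling; liver and GI tract with contents and feces gamma-counted. Mean ± SD, n = 5.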

Data set [3] is described as follows: Partition coefficient (logP). The data set is classed as physicochemical. To be noted: octanol/water. In outline:
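Distribution coefficient D7.4 between 1-octanol and 50 mM MOPS pH 7.4 (mutually saturated). Ligand in aqueous phase at 0.5–1.5 absorbance near 280 nm; octanol added in aliquots, aqueous UV absorbance monitored continuously to equilibrium after each. D = [(A0−A1)/A1]·(Vw/Vo) per addition.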

For data set [4], the species on record is Rattus norvegicus. Briefly: The compound was tested for % iron mobilization in Fe-Ferritin Loaded Rat model. The data set is classed as functional. The procedure, abridged: as §1

The values that follow come from ChEMBL document CHEMBL1135704, “Design, synthesis, and evaluation of novel 2-substituted 3-hydroxypyridin-4-ones: structure-activity investigation of metalloenzyme inhibition by iron chelators” (J Med Chem, 2002).

The inhibition is the share of the control response that was lost under treatment. Regarding `CCCCCCCCn1ccc(=O)c(O)c1C`, the inhibition in data set [1] stood at 98.7%.
Still for that read-out and setting: to `CCCCCCn1ccc(=O)c(O)c1C` belongs 93.2%.
As a reminder, the logP is a log measure of how a compound divides between an organic and an aqueous phase. `CCCNC(=O)CCC(=O)NCc1c(O)c(=O)cc(C)n1C` displayed an inhibition in data set [1] of 2.1%. The compound also came in with an Efficacy with Rattus norvegicus [2] of 19.4%. In data set [3], the logP is -0.701. Moreover, the Mobilization in the data set listed under Rattus norvegicus [4] is 23.3%.
As for `CCCCn1ccc(=O)c(O)c1C`, in data set [1], the inhibition was found to be 80%.
Same read-out and setting: to `CC(=O)NCc1c(O)c(=O)cc(C)n1C` belongs 18.5%; to `CCn1ccc(=O)c(O)c1C`, 58.4%.
Regarding `COCc1c(O)c(=O)cc(C)n1C`, in data set [1], the inhibition was 14.8%. Also, in data set [3], the logP was -0.41.
As to `CC(=O)NCCC(=O)NCc1c(O)c(=O)cc(C)n1C`, the inhibition in data set [1] was 3.8%. Moreover, in the data set with Rattus norvegicus [2], the Efficacy was 5.9%. In data set [3], this compound had a logP of -1.7. In the data set listed under Rattus norvegicus [4], the Mobilization is reported as 9.7%.
In the case of `CCCCc1c(O)c(=O)cc(C)n1C`, the inhibition in data set [1] worked out at 29.6%. The same compound had a logP in data set [3] of 0.9.
As to `CCCCCn1ccc(=O)c(O)c1C`, in data set [1], the inhibition turned out to be 90%.
In the case of `CCc1c(O)c(=O)ccn1C`, the inhibition in data set [1] was found to be 48.5%. In data set [3], this compound had a logP of -0.21.
`CCC(=O)NCc1c(O)c(=O)cc(C)n1C` returned an inhibition in data set [1] of 13.5%. The compound further displayed a logP in data set [3] of -0.72.
In data set [1], `Cc1c(O)c(=O)ccn1C` [DEFERIPRONE] yielded an inhibition of 39.4%. In the data set with Rattus norvegicus [2], this compound showed an Efficacy of 9.5%. Besides, the Mobilization in the data set filed under Rattus norvegicus [4] stood at 13.4%.
In turn, `Cc1cc(=O)c(O)c(CNC(=O)C(C)C)n1C` registered an inhibition in data set [1] of 21%. The lipophilicity (logP) in data set [3] is -0.35.
On the same counts, the results for `CCCc1c(O)c(=O)cc(C)n1C` are 30% and 0.4.
In the same order, the values of `Cn1ccc(=O)c(O)c1` are 59.4% and -0.6.
